In experiment [1] the target is T1, G-protein coupled receptor 84 (Homo sapiens, UniProt Q9NQS5). Kind of experiment: Agonist activity at Gi coupled human GPR84 expressed in CHO cells assessed as inhibition of forskolin-induced cAMP accumulation up to 100 uM preincubated for 5 mins followed by forskolin addition measured after 15 mins in presence of [3H]-cAMP by radiometric assay. The experiment is classed as functional, cell-based. The procedure, abridged:
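Concentration-response in CHO-hGPR84 cells. Compound preincubated 5 min, then forskolin 10 µM added for a further 15 min. Maximal forskolin-induced cAMP without agonist set as 100 %. […] Mean ± SEM of 3 independent experiments in duplicate.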
Background: Changes in cAMP serve as a functional read-out for many G protein-coupled receptors.

The target of experiment [2] is T1, G-protein coupled receptor 84. The experiment can be described thus: Agonist activity at Gi coupled human GPR84 expressed in CHO cells assessed as inhibition of forskolin-induced cAMP accumulation at 10 uM after 15 mins in presence of [3H]-cAMP by radiometric assay relative to decanoic acid. The experiment is classed as functional, cell-based. The procedure, abridged:
(§1)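 Forskolin (10 µM) added with or without test compound for 15 min. Cells lysed in hot (90 °C) EDTA/Triton X-100 solution. cAMP measured radiometrically with bovine adrenal binding protein and [³H]cAMP, expressed as % of forskolin-alone response.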

Experiment [3] has the same target. The experiment can be described thus: Agonist activity at Gi coupled human GPR84 expressed in CHO cells assessed as inhibition of forskolin-induced cAMP accumulation after 15 mins in presence of [3H]-cAMP by radiometric assay. The format is functional, cell-based. Summed up: as §1
Experiment [4] shares this target. The experiment can be described thus: Agonist activity at human GPR84 expressed in CHO cells assessed as beta-arrestin recruitment after 90 mins by beta-galactosidase complementation assay. The experiment is classed as cell-based. Summed up:
(§2)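 CHO cells co-expressing human GPR84–β-galactosidase fragment and β-arrestin–complementary fragment, 20,000 per well. Compounds in DMSO (final ≤1 %) added for 90 min, then detection reagent for 60 min at rt; luminescence read. Three to five independent experiments in duplicate.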

Experiment [5] has the same target. The experiment can be described thus: Agonist activity at human GPR84 expressed in CHO cells assessed as beta-arrestin recruitment at 10 uM after 90 mins by beta-galactosidase complementation assay relative to embelin. The format is cell-based. Summed up: as §2
Background: Recruitment of arrestin is a read-out of receptor activation apart from second messengers.

Experiment [6] has the same target. The experiment can be described thus: Antagonist activity at Gi coupled human GPR84 expressed in CHO cells assessed as inhibition of decanoic acid-induced receptor activation at 10 uM. The experiment is classed as cell-based.
Experiment [7] addresses T2, Free fatty acid receptor 1 (Homo sapiens, UniProt O14842). Kind of experiment: Agonist activity at Gq protein coupled human FFAR1 expressed in human 1321N1 cells assessed as induction of intracellular calcium level at 10 uM measured at 1.2 secs time interval by Fluo-4-AM dye based fluorescence assay. The format is functional, cell-based. The procedure, abridged:
(§3)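 1321N1 astrocytoma cells retrovirally expressing human FFAR1, 50,000 per well, loaded 60 min at rt in dark with 3 µM Fluo-4-AM and 0.06 % Pluronic F-127 in HBSS. Compounds at 10 µM final; antagonist mode uses 30 min preincubation before TUG-424 (final 1 µM). Fluorescence at 520 nm (excitation 485 nm), 90 reads at 1.2 s intervals. Normalized to TUG-424 at 10 µM (agonist) or 1 µM (antagonist).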

Experiment [8] addresses T3, Free fatty acid receptor 4 (Homo sapiens) (UniProt Q5NUL3).
T3 sequence (whole entry): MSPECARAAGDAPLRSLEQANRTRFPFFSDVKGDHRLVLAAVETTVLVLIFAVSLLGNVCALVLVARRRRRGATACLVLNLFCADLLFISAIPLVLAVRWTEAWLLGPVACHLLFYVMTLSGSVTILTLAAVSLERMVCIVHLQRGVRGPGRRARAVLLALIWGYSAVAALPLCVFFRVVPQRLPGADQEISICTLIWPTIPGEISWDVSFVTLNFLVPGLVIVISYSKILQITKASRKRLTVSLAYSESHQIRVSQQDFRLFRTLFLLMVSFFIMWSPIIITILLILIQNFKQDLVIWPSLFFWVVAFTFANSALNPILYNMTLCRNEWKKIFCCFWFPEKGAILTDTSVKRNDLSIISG
The experiment can be described thus: Agonist activity at human FFAR4 expressed in CHO cells assessed as beta-arrestin recruitment at 10 uM after 90 mins by beta-galactosidase complementation assay. The experiment is classed as cell-based. Summed up: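 Human FFAR4 in CHO β-galactosidase complementation cells, 30,000 per well, serum-free F12 ~4 h before assay; final DMSO 1 %, compounds 10 µM. Agonist mode: 90 min with agonist, then detection 60 min rt dark; luminescence. 3–4 experiments in duplicate.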

Experiment [9] has as its target T3, Free fatty acid receptor 4 (Homo sapiens). Kind of experiment: Antagonist activity at human FFAR4 expressed in CHO cells assessed as inhibition of TUG-89-induced beta-arrestin recruitment at 10 uM preincubated for 30 mins followed by TUG-89 addition measured after 90 mins by beta-galactosidase complementation assay. The experiment is classed as cell-based.
The target in experiment [10] is T2, Free fatty acid receptor 1. Kind of experiment: Antagonist activity at Gq protein coupled human FFAR1 expressed in human 1321N1 cells assessed as inhibition of TUG-424-induced intracellular calcium level preincubated for 30 mins followed by TUG-424 addition measured at 1.2 secs time interval by Fluo-4-AM dye based fluorescence assay. The experiment is classed as functional, cell-based. Summed up:
as §3
(Calcium assays in cells follow changes in intracellular calcium, usually with a dye or a luminescent sensor.)

The target in experiment [11] is T1, G-protein coupled receptor 84. Kind of experiment: Positive allosteric modulation of Gi coupled human GPR84 expressed in CHO cells assessed as potentiation of decanoic acid-induced inhibition of forskolin-induced cAMP accumulation by measuring increase in fold shift in decanoic acid EC50 at 0.1 to 30 uM after 15 mins in presence of [3H]-cAMP by radiometric assay. The format is functional, cell-based.

Experiment [12] deals with G-protein coupled receptor 35 (Homo sapiens) (UniProt Q9HC97). Kind of experiment: Agonist activity at human GPR35 at 10 uM.
Chain of G-protein coupled receptor 35 (Homo sapiens) (Q9HC97 whole entry): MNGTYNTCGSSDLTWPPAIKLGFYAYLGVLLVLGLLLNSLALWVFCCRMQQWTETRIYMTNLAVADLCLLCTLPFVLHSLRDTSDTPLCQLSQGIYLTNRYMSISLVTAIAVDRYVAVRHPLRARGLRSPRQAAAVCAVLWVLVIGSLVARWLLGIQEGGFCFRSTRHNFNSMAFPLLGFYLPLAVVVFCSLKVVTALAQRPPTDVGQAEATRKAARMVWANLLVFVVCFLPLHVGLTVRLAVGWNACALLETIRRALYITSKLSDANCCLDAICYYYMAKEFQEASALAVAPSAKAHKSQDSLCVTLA

Molecules are shown by their SMILES. Active and inactive are the calls of the source. A value given as a limit tells only on which side of the number the result lay.

T1 sequence (Q9NQS5 whole entry): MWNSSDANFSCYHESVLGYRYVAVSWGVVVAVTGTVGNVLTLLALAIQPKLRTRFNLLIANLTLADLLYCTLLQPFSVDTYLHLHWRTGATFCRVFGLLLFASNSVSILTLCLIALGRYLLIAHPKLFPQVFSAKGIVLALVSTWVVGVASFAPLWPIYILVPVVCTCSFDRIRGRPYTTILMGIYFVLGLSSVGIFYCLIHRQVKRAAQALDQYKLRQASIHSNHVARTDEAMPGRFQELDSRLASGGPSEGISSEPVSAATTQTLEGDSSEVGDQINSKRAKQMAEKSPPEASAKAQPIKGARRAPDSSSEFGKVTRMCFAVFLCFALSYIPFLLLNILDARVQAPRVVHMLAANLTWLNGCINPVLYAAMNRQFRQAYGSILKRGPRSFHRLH
T2 sequence (O14842 whole entry): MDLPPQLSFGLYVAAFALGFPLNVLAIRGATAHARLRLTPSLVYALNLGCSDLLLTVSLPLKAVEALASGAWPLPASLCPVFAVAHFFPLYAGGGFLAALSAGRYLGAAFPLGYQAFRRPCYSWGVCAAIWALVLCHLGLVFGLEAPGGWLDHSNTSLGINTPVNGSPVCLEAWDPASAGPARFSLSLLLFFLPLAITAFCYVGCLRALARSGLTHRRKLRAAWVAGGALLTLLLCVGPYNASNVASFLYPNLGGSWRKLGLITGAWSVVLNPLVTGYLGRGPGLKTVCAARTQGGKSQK

Regarding `c1ccc2c(c1)[nH]c1cc3c(cc12)[nH]c1ccccc13`, in experiment [1], the inhibition result is “inactive”.
Consider `Clc1ccc2c(Cc3c[nH]c4cc(Cl)ccc34)c[nH]c2c1`, for which the Emax – broadly, the size of the effect at its maximum, as opposed to the concentration needed – was 4% in experiment [2] and 118% in experiment [5]. In addition, the EC50 (usually the concentration that produces a half-maximal response) was > 10 µM in experiment [3] and 5.34 µM in [4]. The inhibition entry in experiment [6] and in [9] was “inactive” each time. Also, the outcome in experiment [7] and in experiment [8] was inactive.
On to `Oc1ccc(C(c2c[nH]c3ccccc23)c2c[nH]c3ccccc23)cc1`, for which the Emax in [2] was 7%; in experiment [5], -5%. The EC50 in experiment [3] and in experiment [4] was > 10 µM in each case. In addition, the inhibition entry in [6] and in experiment [9] was “inactive” each time. Further, the outcome in [7] and in [8] was inactive.
On to `OCc1c[nH]c2ccccc12`, for which the inhibition result in experiment [1] is “inactive”.
Take `c1cc2c(c(C(c3c[nH]c4ccccc34)c3c[nH]c4ccccc34)c1)OCO2`: the Emax in [2] came out at 0%; in experiment [5] it was 7%. Besides, the EC50 in [3] and in [4] was > 10 µM throughout. Also, the inhibition entry in [6] and in experiment [9] was “inactive” each time. Moreover, the outcome in experiment [7] and in experiment [8] was inactive.
Turning to `c1ccc2c(C(c3c[nH]c4ccccc34)c3c[nH]c4ccccc34)c[nH]c2c1`, the Emax is -10% in [2] and 10% in experiment [5]. Also, the EC50 in experiment [3] and in [4] was > 10 µM each time. Also, the inhibition entry in experiment [6] and in experiment [9] was “inactive” throughout. For the same compound, the result in experiment [7] and in experiment [8] was inactive.
Turning to `CCCC(c1c[nH]c2ccccc12)c1c[nH]c2ccccc12`, the Emax in [2] was -24%; in experiment [5], 199%. Also, the EC50 was > 10 µM in experiment [3], 6.07 µM in experiment [4] and 8.81 µM in experiment [10]. Besides, the inhibition entry in experiment [6] and in experiment [9] was “inactive” in each case. The outcome in [7] and in experiment [8] was inactive.
Regarding `COc1ccc2[nH]cc(C=C3C(=O)Nc4ccc(F)cc43)c2c1`, the Emax in experiment [2] is 7%; in experiment [5] it was -31%. Also, the EC50 in experiment [3] and in experiment [4] was > 10 µM throughout. Further, the inhibition entry in experiment [6] and in experiment [9] was “inactive” throughout. Moreover, the outcome in experiment [7] and in experiment [8] was inactive.
Take `Cc1ccc(C(c2c[nH]c3ccccc23)c2c[nH]c3ccccc23)cc1`: the Emax in experiment [2] amounted to 2%; in experiment [5], 10%. Also, the EC50 in experiment [3] and in experiment [4] was > 10 µM each time. For the same compound, the inhibition result in [6] and in experiment [9] was “inactive” in each case. Besides, the outcome in experiment [7] and in [8] was inactive.
For `CCCCC(c1c[nH]c2ccccc12)c1c[nH]c2ccccc12`, the results for the Emax in [2] and in [5] were -4% and -3%, respectively. For the same compound, the EC50 in experiment [3] and in experiment [4] was > 10 µM in each case. Besides, the inhibition entry in [6] and in experiment [9] was “inactive” each time. Also, the outcome in experiment [7] and in [8] was inactive.
As to `CCC(c1c[nH]c2ccccc12)c1c[nH]c2ccccc12`, the values for the Emax in experiment [2] and in experiment [5] were -24% and 67%, respectively. Moreover, the EC50 in experiment [3] is > 10 µM; in experiment [4] it was 2.97 µM. For the same compound, the inhibition result in [6] and in experiment [9] was “inactive” in each case. The outcome in [11], in experiment [7], in [8] and in experiment [12] was inactive.
For the compound `Cc1[nH]c2ccccc2c1Cc1c(C)[nH]c2ccccc12`, the values for the Emax in experiment [2] and in experiment [5] were 42% and 23%, respectively. Moreover, the EC50 in experiment [3] is ≥ 10 µM; in [4], > 10 µM. Also, the inhibition entry in [6] and in experiment [9] was “inactive” throughout. Moreover, the outcome in [7] and in experiment [8] was inactive.
Take `CC(C)C(c1c[nH]c2ccccc12)c1c[nH]c2ccccc12`: the figures for the Emax in experiment [2] and in experiment [5] were 16% and 167%, respectively. Further, the figures for the EC50 in experiment [3], in [4] and in [10] were > 10 µM, 7.29 µM and 8.89 µM, respectively. For the same compound, the inhibition entry in experiment [6] and in [9] was “inactive” throughout. In addition, the outcome in experiment [7] and in experiment [8] was inactive.
With `Fc1cccc2[nH]cc(Cc3c[nH]c4cccc(F)c34)c12`, the Emax came out at 110% in experiment [2] and 108% in experiment [5]. The EC50 in experiment [3] stood at 0.328 µM; in [4] it was 1.23 µM; in experiment [10], 6.49 µM. Further, the outcome in experiment [7] and in experiment [8] was inactive. Also, the inhibition entry in experiment [9] is “inactive”.
With `c1cnc2[nH]cc(Cc3c[nH]c4ncccc34)c2c1`, the Emax in experiment [2] is -12%; in [5], 115%. Besides, the EC50 was > 10 µM in experiment [3] and 2.27 µM in [4]. Further, the inhibition result in [6] and in experiment [9] was “inactive” throughout. Also, the result in experiment [7] and in experiment [8] was inactive.
On to `Cn1cc(Cc2cn(C)c3ccccc23)c2ccccc21`, for which the Emax in [2] is -37%; in [5], -3%. Besides, the EC50 in [3] and in [4] was > 10 µM in each case. Also, the inhibition entry in experiment [6] and in experiment [9] was “inactive” throughout. In addition, the result in experiment [7] and in experiment [8] was inactive.

The values above are taken from ChEMBL document CHEMBL4014307, “Diindolylmethane Derivatives: Potent Agonists of the Immunostimulatory Orphan G Protein-Coupled Receptor GPR84” (J Med Chem, 2017).
